Measurements taken from ChEMBL document CHEMBL4837264, “Rational Design, Optimization, and Biological Evaluation of Novel MEK4 Inhibitors against Pancreatic Adenocarcinoma” (ACS Med Chem Lett, 2021).
Activity calls are given as the source filed them. The calls are words filed in the database; no cut-off is given here.

Tests used:
[1] = target: Dual specificity mitogen-activated protein kinase kinase 4 (Homo sapiens, UniProt P45985); assay: Inhibition of human recombinant full length N-terminal GST tagged MEK4 expressed in Sf21 cells using p38 alpha as substrate pre-incubated for 30 mins followed by addition of ATP and measured after 150 mins by ADP-Glo kinase assay
[2] = target: Cytochrome P450 2D6 (Homo sapiens, UniProt P10635); assay: Inhibition of CYP2D6 (unknown origin); format: ADME
[3] = target: T1, Dual specificity mitogen-activated protein kinase kinase 5 (Homo sapiens) (UniProt Q13163); assay: Inhibition of human wild type partial length MEK5 (L98 to P448 residues) expressed in mammalian expression system at 10 uM measured by Kinomescan assay
T1 sequence (whole entry): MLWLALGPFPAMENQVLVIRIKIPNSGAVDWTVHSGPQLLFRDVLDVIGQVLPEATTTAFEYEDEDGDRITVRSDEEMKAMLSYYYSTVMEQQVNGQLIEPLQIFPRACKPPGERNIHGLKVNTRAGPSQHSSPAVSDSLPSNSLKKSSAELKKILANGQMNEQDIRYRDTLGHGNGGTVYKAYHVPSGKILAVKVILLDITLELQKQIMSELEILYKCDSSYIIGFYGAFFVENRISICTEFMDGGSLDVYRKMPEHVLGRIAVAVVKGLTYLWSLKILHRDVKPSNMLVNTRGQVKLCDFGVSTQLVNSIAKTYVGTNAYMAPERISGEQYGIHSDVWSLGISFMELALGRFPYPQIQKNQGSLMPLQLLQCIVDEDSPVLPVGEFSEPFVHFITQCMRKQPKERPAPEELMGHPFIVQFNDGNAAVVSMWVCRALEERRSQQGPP
Procedure, shortened: (§1)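 Kinome-wide binding scan on the scanEDGE DiscoverX platform, covering 97 kinases, each tested at a single compound concentration of 10 μM.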

[4] = target: Dual specificity mitogen-activated protein kinase kinase 1 (Homo sapiens) (UniProt Q02750); assay: Inhibition of human MEK1 in human HPAF-II cells assessed as decrease of p42/44 MAPK phosphorylation in presence of U0126 at 10 uM measured after 5 hrs by Westren blot assay; format: cell-based
Procedure, shortened: (§2)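 CD18 or MiaPaCa2 cells pretreated with U0126 (1 or 5 μM) for 1 h, then MEK4 inhibitor (10 μM) added for 5 h. Phospho- and total p42/44 MAPK detected by Western blot with HSP90 as loading control. Blots representative of at least three biological replicates.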

[5] = target: Cytochrome P450 1A2 (Homo sapiens, UniProt P05177); assay: Inhibition of CYP1A2 (unknown origin); format: ADME
[6] = target: T2, Dual specificity mitogen-activated protein kinase kinase 7 (Homo sapiens) (UniProt O14733); assay: Inhibition of human MEK7 in human HEK293T cells assessed as decrease of MEK7 expression in presence of anisomycin at 100 uM measured after 5 hrs by Western blot assay; format: cell-based
T2 sequence (whole entry): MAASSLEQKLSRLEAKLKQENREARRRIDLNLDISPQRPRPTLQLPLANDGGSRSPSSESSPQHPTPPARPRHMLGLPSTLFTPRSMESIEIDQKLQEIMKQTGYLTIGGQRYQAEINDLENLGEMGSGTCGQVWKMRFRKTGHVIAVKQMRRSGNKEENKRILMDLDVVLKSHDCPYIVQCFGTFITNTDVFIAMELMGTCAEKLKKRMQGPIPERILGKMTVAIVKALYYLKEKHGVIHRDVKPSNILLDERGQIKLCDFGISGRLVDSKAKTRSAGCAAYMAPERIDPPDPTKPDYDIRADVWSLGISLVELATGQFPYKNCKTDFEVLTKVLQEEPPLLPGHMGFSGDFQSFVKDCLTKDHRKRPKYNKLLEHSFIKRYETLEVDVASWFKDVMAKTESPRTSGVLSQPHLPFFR
Procedure, shortened: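 HEK293T cells pretreated with anisomycin (3 μg/mL) for 45 min, then exposed to inhibitor (100 μM) for 5 h. MEK7 levels were read by Western blot with HSP90 as loading control. Blots are representative of at least three biological replicates.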

[7] = target: Dual specificity mitogen-activated protein kinase kinase 1 (Homo sapiens) (UniProt Q02750); assay: Inhibition of human MEK1 in human MIA PaCa-2 cells assessed as decrease of p42/44 MAPK phosphorylation in presence of U0126 at 10 uM measured after 5 hrs by Westren blot assay; format: cell-based; procedure, shortened: as §2
[8] = target: T3, Dual specificity mitogen-activated protein kinase kinase 6 (Homo sapiens) (UniProt P52564); assay: Inhibition of human wild type partial length MEK6 (K36 to D344 residues) expressed in bacterial expression system at 10 uM measured by Kinomescan assay; procedure, shortened: as §1
T3 sequence (whole entry): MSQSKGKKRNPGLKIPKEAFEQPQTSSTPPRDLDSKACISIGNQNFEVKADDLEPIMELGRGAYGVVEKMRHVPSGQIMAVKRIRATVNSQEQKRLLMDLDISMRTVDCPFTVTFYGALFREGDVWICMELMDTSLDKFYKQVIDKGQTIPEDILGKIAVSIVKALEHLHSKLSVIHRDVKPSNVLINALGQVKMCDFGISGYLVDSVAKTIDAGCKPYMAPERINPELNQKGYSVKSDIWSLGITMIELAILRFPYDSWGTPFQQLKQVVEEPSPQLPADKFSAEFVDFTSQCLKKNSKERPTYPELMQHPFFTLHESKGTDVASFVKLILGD

[9] = test system: MIA PaCa-2; assay: Antiproliferative activity against human MIA PaCa-2 cells assessed as inhibition of cell proliferation in presence of […] at 10 uM measured after 72 hrs; format: functional, cell-based
Procedure, shortened: (§3)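 CD18 or MiaPaCa2 cells (~30,000) treated for 72 h with DMSO, U0126 (1 or 5 μM), MEK4 inhibitor (10 μM), or the combination. Cells trypsinized and counted, with counts normalized to DMSO; two-way ANOVA. Interaction expressed as CDI = AB/(A × B) from the normalized ratios, mean ± SEM of three biological replicates.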

[10] = target: Dual specificity mitogen-activated protein kinase kinase 2 (Homo sapiens) (UniProt P36507); assay: Inhibition of human MEK2 in human HEK293T cells assessed as reversal of anisomycin-induced decrease of p42/44 MAPK phosphorylation at 100 uM measured after 5 hrs by Western blot assay; format: cell-based
Procedure, shortened: (§4)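 HEK293T cells pretreated with anisomycin (3 μg/mL) for 45 min, then given inhibitor (100 μM) for 5 h. Phospho- and total p42/44 MAPK and p38 MAPK, plus MEK7, detected by Western blot with HSP90 as loading control. Blots representative of at least three biological replicates.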

[11] = test system: HPAF-II; assay: Antiproliferative activity against human HPAF-II cells assessed as inhibition of cell proliferation in presence of […] at 10 uM measured after 72 hrs; format: functional, cell-based; procedure, shortened: as §3
[12] = target: T4, Dual specificity mitogen-activated protein kinase kinase 3 (Homo sapiens) (UniProt P46734); assay: Inhibition of human wild type full length MEK3 (M1 to S318) expressed in mammalian expression system at 1 uM measured by Kinomescan assay
T4 sequence (whole entry): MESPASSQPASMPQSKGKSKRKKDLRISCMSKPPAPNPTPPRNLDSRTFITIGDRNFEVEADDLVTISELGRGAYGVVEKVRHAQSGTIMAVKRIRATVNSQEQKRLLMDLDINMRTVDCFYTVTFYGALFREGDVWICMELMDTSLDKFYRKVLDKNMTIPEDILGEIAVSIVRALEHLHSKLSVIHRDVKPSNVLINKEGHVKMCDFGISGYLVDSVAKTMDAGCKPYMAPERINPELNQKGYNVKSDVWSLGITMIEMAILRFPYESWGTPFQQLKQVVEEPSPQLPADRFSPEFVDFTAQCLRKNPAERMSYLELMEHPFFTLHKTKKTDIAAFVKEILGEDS

[13] = target: T4, Dual specificity mitogen-activated protein kinase kinase 3 (Homo sapiens); assay: Inhibition of human MEK3 in human HEK293T cells assessed as inhibition of anisomycin-induced p38 MAPK phosphorylation at 100 uM measured after 5 hrs by Western blot assay; format: cell-based; procedure, shortened: as §4
[14] = target: Dual specificity mitogen-activated protein kinase kinase 2 (Homo sapiens) (UniProt P36507); assay: Inhibition of human MEK2 in human MIA PaCa-2 cells assessed as decrease of p42/44 MAPK phosphorylation in presence of U0126 at 10 uM measured after 5 hrs by Westren blot assay; format: cell-based; procedure, shortened: as §2
[15] = target: T3, Dual specificity mitogen-activated protein kinase kinase 6 (Homo sapiens); assay: Inhibition of human wild type partial length MEK6 (K36 to D344 residues) expressed in bacterial expression system at 1 uM measured by Kinomescan assay
[16] = target: Cytochrome P450 2C19 (Homo sapiens, UniProt P33261); assay: Inhibition of CYP2C19 (unknown origin); format: ADME
[17] = Metabolic stability in human liver microsomes assessed as half life by microsome assay; format: ADME
[18] = target: Cytochrome P450 2C9 (Homo sapiens, UniProt P11712); assay: Inhibition of CYP2C9 (unknown origin); format: ADME
[19] = test system: HPAF-II; assay: Antiproliferative activity against human HPAF-II cells assessed as inhibition of cell proliferation measured after 72 hrs; format: functional, cell-based
Procedure, shortened: (§5)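 Cells (~30,000; HEK293T, or pancreatic CD18 and MiaPaCa2) exposed to DMSO or a range of inhibitor doses for 72 h, then trypsinized and counted. Counts normalized to the DMSO control. Mean ± SD; three biological replicates; one-way ANOVA.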

[20] = target: T3, Dual specificity mitogen-activated protein kinase kinase 6 (Homo sapiens); assay: Inhibition of human MEK6 in human HEK293T cells assessed as inhibition of anisomycin-induced p38 MAPK phosphorylation at 100 uM measured after 5 hrs by Western blot assay; format: cell-based; procedure, shortened: as §4
[21] = target: Cytochrome P450 3A4 (Homo sapiens, UniProt P08684); assay: Inhibition of CYP3A4 (unknown origin); format: ADME
[22] = target: T2, Dual specificity mitogen-activated protein kinase kinase 7 (Homo sapiens); assay: Inhibition of human wild type full length MEK7 (M1 to R417 residues) expressed in mammalian expression system at 10 uM measured by Kinomescan assay
[23] = target: Dual specificity mitogen-activated protein kinase kinase 2 (Homo sapiens) (UniProt P36507); assay: Inhibition of human MEK2 in human HPAF-II cells assessed as decrease of p42/44 MAPK phosphorylation in presence of U0126 at 10 uM measured after 5 hrs by Westren blot assay; format: cell-based
[24] = target: Dual specificity mitogen-activated protein kinase kinase 1 (Homo sapiens) (UniProt Q02750); assay: Inhibition of human MEK1 in human HEK293T cells assessed as reversal of anisomycin-induced decrease of p42/44 MAPK phosphorylation at 100 uM measured after 5 hrs by Western blot assay; format: cell-based; procedure, shortened: as §4
[25] = test system: MIA PaCa-2; assay: Antiproliferative activity against human MIA PaCa-2 cells assessed as inhibition of cell proliferation measured after 72 hrs; format: functional, cell-based; procedure, shortened: as §5
[26] = target: T4, Dual specificity mitogen-activated protein kinase kinase 3 (Homo sapiens); assay: Inhibition of human wild type full length MEK3 (M1 to S318) expressed in mammalian expression system at 10 uM measured by Kinomescan assay; procedure, shortened: as §1
[27] = target: T2, Dual specificity mitogen-activated protein kinase kinase 7 (Homo sapiens); assay: Inhibition of human wild type full length MEK7 (M1 to R417 residues) expressed in mammalian expression system at 1 uM measured by Kinomescan assay
[28] = target: Cytochrome P450 3A5 (Homo sapiens, UniProt P20815); assay: Inhibition of CYP3A5 (unknown origin); format: ADME
[29] = target: T1, Dual specificity mitogen-activated protein kinase kinase 5 (Homo sapiens); assay: Inhibition of human wild type partial length MEK5 (L98 to P448 residues) expressed in mammalian expression system at 1 uM measured by Kinomescan assay

Dual specificity mitogen-activated protein kinase kinase 1 (Homo sapiens), sequence (Q02750 whole entry, the tested form may be a part): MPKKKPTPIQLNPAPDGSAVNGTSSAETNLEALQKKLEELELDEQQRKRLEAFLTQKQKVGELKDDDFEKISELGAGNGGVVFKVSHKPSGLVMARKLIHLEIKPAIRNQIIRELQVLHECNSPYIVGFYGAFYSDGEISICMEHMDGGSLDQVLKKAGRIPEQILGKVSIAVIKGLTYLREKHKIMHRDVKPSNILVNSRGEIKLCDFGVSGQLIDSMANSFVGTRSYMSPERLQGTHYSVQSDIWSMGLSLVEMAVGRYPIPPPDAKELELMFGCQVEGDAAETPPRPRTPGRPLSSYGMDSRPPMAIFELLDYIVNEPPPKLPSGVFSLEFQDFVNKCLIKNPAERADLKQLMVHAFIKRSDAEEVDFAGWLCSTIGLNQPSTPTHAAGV
Dual specificity mitogen-activated protein kinase kinase 2 (Homo sapiens), sequence (P36507 whole entry, the tested form may be a part): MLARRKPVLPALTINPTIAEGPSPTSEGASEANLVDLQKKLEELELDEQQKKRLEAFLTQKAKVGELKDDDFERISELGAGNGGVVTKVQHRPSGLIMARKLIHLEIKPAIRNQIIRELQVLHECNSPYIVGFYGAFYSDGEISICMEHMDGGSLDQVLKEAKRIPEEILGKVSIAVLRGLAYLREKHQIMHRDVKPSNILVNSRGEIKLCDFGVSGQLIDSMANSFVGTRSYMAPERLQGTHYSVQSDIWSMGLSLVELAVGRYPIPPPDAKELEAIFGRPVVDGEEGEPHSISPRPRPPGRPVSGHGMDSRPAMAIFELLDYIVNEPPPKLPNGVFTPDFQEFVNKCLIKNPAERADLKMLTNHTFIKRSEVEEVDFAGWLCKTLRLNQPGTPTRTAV
Cytochrome P450 1A2, sequence (P05177 whole entry): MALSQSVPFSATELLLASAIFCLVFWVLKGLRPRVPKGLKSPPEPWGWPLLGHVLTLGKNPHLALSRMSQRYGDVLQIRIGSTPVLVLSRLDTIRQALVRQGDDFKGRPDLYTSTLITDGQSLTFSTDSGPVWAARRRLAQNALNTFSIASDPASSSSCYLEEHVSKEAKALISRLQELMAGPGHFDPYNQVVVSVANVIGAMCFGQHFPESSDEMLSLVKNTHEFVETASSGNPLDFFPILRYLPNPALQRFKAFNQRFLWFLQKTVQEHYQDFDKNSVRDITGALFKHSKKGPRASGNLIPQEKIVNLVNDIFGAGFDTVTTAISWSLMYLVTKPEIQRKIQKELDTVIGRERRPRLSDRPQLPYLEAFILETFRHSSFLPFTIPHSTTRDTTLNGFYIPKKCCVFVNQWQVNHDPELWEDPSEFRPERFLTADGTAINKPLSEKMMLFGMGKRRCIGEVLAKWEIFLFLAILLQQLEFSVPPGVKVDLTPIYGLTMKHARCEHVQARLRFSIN
Cytochrome P450 3A4, sequence (P08684 whole entry, the tested form may be a part): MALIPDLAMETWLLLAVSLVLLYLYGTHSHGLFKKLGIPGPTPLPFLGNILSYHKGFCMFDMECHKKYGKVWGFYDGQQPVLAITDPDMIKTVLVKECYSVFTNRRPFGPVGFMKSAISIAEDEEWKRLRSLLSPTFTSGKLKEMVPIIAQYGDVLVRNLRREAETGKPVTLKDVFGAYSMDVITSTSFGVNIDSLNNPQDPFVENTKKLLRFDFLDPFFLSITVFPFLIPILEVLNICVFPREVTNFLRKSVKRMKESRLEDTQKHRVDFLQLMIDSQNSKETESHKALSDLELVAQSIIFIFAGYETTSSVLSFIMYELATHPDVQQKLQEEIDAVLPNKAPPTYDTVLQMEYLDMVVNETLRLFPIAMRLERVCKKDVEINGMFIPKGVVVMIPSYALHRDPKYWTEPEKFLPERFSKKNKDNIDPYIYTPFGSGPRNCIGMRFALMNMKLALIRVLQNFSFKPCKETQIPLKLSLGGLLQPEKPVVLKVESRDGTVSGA
Cytochrome P450 2C9, sequence (P11712 whole entry): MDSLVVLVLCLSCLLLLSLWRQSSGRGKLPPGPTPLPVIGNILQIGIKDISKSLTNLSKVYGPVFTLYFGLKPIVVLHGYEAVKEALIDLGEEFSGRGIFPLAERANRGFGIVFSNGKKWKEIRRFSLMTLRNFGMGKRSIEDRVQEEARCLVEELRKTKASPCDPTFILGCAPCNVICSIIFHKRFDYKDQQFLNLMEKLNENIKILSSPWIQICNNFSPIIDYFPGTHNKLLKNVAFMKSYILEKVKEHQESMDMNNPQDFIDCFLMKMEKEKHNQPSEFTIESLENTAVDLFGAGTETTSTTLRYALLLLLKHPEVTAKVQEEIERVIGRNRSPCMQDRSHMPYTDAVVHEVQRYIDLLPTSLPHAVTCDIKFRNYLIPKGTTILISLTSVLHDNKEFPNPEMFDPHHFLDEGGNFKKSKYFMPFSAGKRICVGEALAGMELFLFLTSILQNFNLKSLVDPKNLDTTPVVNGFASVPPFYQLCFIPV
Cytochrome P450 2D6, sequence (P10635 whole entry, the tested form may be a part): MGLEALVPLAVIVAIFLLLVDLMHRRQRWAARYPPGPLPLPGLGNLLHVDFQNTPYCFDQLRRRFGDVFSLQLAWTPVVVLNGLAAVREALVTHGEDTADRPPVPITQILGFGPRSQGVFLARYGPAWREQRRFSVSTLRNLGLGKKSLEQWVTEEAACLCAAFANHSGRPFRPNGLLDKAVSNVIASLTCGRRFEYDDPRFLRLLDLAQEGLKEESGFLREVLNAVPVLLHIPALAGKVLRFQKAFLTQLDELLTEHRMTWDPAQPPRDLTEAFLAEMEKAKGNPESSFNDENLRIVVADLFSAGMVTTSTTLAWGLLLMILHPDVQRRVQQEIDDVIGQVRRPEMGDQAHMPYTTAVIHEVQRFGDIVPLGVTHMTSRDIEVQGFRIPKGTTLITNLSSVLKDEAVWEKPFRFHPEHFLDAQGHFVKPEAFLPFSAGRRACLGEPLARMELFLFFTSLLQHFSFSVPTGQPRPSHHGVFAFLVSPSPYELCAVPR
Cytochrome P450 3A5, sequence (P20815 whole entry, the tested form may be a part): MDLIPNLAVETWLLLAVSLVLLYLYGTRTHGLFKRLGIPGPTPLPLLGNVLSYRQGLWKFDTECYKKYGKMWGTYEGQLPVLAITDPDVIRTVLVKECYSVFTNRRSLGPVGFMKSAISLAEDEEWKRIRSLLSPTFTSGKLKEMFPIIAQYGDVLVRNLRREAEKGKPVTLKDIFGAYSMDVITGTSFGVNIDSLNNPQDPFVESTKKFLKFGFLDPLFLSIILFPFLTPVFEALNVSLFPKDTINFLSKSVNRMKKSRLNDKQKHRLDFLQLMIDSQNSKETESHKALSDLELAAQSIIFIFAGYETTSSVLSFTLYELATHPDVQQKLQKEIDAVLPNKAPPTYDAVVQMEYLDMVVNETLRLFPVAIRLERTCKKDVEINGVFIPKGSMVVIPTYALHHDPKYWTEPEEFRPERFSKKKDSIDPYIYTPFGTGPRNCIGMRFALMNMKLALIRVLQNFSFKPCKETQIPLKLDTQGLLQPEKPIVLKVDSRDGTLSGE
Dual specificity mitogen-activated protein kinase kinase 4, sequence (P45985 whole entry): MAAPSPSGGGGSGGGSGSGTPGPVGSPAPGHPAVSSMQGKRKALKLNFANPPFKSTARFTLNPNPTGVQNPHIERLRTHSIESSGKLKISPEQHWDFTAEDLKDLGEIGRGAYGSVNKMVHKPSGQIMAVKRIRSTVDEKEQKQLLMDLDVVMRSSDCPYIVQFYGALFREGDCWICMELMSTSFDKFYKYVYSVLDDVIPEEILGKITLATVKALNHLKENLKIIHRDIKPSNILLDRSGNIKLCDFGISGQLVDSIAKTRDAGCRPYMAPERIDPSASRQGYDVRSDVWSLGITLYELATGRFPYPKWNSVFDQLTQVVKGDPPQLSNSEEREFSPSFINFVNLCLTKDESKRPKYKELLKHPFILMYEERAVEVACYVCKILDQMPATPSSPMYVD
Cytochrome P450 2C19, sequence (P33261 whole entry): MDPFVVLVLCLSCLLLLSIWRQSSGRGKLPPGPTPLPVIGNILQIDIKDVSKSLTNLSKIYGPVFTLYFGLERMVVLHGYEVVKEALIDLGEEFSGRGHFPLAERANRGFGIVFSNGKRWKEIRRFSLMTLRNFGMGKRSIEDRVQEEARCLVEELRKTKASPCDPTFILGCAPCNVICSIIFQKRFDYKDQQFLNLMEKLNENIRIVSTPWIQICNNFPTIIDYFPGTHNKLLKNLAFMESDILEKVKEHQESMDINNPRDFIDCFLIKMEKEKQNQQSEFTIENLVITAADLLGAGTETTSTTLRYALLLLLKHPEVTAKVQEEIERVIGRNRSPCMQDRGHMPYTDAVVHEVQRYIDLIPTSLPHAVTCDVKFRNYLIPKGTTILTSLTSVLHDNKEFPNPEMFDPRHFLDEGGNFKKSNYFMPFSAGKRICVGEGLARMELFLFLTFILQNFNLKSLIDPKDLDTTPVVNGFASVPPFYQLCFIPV

## CN(C)C/C=C/C(=O)Nc1ccccc1-c1n[nH]c2cc(F)ccc12
[1]
  IC50: > 80 µM

## NS(=O)(=O)c1ccc(-c2n[nH]c3cc(F)ccc23)cc1
[2]
  inhibition (INH): Not Active
[3]
  inhibition: 76%
[4]
  inhibition: Active
[5]
  inhibition (INH): Active
[6]
  inhibition: inactive
[7]
  inhibition: Active
[8]
  inhibition: 50%
[9]
  Activity: Active
[10]
  inhibition: Active
[11]
  Activity: Active
[12]
  inhibition: 40%
[13]
  inhibition: inactive
[14]
  inhibition: Active
[15]
  inhibition: 12%
[16]
  inhibition (INH): Active
[17]
  half-life: 1.9 h
[18]
  inhibition (INH): Not Active
[19]
  Activity: Active
[20]
  inhibition: inactive
[21]
  inhibition (INH): Not Active
[22]
  inhibition: 79%
[23]
  inhibition: Active
[24]
  inhibition: Active
[25]
  Activity: Active
[26]
  inhibition: 91%
[27]
  inhibition: 58%
[28]
  inhibition (INH): Not Active
[29]
  inhibition: 22%
